Consider ten compounds from ChEMBL document CHEMBL4411328, “Synthesis and Structural/Functional Characterization of Selective M14 Metallocarboxypeptidase Inhibitors Based on Phosphinic Pseudopeptide Scaffold: Implications on the Design of Specific Optical Probes” (J Med Chem, 2019).

Assay [1] concerns the target T1, Carboxypeptidase D (Homo sapiens) (UniProt O75976).
T1 sequence (whole entry): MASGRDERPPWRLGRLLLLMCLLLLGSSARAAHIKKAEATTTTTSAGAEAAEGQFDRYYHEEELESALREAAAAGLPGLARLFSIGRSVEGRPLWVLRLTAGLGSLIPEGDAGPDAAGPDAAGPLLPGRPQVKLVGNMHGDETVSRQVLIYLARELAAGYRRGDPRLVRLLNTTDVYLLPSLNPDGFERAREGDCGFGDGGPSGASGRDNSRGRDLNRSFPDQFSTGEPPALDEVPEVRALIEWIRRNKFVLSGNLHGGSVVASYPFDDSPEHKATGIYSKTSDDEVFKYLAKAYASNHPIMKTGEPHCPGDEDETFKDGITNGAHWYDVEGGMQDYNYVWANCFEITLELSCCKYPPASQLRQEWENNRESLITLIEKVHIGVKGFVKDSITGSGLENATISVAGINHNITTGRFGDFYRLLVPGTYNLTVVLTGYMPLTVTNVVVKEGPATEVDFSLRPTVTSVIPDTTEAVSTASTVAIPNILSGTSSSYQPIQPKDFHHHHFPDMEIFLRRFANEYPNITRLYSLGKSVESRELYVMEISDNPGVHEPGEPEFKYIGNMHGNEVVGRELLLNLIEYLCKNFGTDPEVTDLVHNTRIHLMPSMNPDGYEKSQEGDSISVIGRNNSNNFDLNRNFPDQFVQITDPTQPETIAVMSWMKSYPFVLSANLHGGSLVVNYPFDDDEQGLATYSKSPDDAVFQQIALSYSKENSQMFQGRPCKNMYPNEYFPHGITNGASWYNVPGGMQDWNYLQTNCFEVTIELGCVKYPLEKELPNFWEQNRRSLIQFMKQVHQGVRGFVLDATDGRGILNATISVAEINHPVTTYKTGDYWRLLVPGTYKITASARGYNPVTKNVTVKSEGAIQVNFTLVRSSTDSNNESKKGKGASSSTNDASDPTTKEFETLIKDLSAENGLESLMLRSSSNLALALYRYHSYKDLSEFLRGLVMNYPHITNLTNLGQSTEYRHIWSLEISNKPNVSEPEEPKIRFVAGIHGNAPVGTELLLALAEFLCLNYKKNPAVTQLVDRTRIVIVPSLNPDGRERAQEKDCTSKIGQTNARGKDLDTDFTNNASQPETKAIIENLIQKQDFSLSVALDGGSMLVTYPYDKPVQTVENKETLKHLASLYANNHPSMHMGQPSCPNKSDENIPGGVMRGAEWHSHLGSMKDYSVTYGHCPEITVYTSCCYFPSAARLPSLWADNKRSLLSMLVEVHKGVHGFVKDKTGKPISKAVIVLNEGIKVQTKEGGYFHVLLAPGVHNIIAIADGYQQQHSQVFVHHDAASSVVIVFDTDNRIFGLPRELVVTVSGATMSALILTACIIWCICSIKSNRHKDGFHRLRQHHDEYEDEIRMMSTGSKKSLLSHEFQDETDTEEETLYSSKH
Put plainly: Inhibition of human CPD at 1 nM to 1 mM using AAFA as substrate preincubated for 45 mins to 2 hrs measured at 30 sec intervals for 15 mins by UV/vis-spectrophotometry. In a few lines:
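hCPD was used at 2.0x10-8 M with AAFA substrate at 1.0x10-4 M, monitored at 355 nm. Buffer was 20 mM Tris-HCl pH 7.5, 100 mM NaCl, 1% DMSO, 0.05% Brij-35. Preincubation was 45 min at 37 °C. Residual activity at a range of inhibitor concentrations was measured from initial rates (30 sec reads, 15 min), in triplicate. Kiapp came from the tight-binding fit.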

The next assay has as its target T2, Carboxypeptidase A2 (Homo sapiens, UniProt P48052).
T2 sequence (P48052 whole entry): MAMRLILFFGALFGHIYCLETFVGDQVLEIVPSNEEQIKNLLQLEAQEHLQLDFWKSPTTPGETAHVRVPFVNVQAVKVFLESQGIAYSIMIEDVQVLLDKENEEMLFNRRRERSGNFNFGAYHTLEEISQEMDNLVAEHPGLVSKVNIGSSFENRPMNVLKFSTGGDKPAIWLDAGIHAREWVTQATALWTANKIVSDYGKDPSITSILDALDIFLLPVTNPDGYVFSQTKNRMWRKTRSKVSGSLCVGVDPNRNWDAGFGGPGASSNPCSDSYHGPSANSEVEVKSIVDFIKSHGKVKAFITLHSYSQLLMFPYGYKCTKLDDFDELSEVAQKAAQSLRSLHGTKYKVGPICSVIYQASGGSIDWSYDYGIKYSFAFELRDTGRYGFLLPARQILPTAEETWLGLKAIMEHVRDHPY
Briefly: Inhibition of human CPA2 using AAFP as substrate preincubated for 45 mins to 2 hrs measured at 30 sec intervals for 15 mins by UV/vis-spectrophotometry. In a few lines: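 hCPA2 was used at 3.0x10-8 M with AAFP substrate at 1.0x10-4 M, read at 355 nm, in 20 mM Tris-HCl pH 7.5, 500 mM NaCl, 1% DMSO, 0.05% Brij-35. After a 45 min preincubation at 37 °C, initial rates were followed at 30 sec intervals for 15 min, in triplicate. Kiapp was fitted by the tight-binding equation.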

Another assay has as its target T3, Carboxypeptidase A4 (Homo sapiens, UniProt Q9UI42).
T3 sequence (Q9UI42 whole entry): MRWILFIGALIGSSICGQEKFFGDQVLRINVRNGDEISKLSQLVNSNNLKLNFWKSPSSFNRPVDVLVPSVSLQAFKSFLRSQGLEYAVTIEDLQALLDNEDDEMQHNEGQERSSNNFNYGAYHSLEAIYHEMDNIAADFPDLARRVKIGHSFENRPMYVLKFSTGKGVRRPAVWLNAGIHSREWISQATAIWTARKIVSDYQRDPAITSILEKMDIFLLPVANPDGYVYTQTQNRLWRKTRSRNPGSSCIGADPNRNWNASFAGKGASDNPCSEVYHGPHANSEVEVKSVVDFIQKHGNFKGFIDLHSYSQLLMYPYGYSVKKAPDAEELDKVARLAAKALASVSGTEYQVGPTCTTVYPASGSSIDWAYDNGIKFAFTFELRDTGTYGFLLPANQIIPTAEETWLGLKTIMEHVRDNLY
Briefly: Inhibition of human CPA4 using AAFP as substrate preincubated for 45 mins to 2 hrs measured at 30 sec intervals for 15 mins by UV/vis-spectrophotometry. The method in brief: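 Enzyme was hCPA4 at 4.3x10-8 M, with 1.0x10-4 M AAFP and detection at 355 nm. Inhibitor and enzyme were preincubated 45 min at 37 °C, then initial velocities were taken over 15 min (30 sec reads), in triplicate. Kiapp was obtained from the tight-binding fit.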

Calls of active or inactive are those of the source. The calls are words filed in the database; no cut-off is given here.

Consider `C[C@H](NC(=O)[C@H](Cc1ccc(O)cc1)NC(=O)COCCOCCNC(=O)CCOCCOCCOCCNC(=O)CCc1ccc(C(=C\C=C2\N(CCCCS(=O)(=O)O)c3ccc4c(S(=O)(=O)[O-])cc(S(=O)(=O)O)cc4c3C2(C)C)/C=C/C2=[N+](CCCCS(=O)(=O)O)c3ccc4c(S(=O)(=O)O)cc(S(=O)(=O)O)cc4c3C2(C)C)cc1)P(=O)(O)C[C@@H](CCc1ccccc1)C(=O)O`, for which the inhibition result in assay [1] was “inactive”. For the same compound, the Ki came to 5.3 nM at Carboxypeptidase A2 and 5.7 nM on Carboxypeptidase A4.
For `CC(=O)N[C@@H](Cc1ccc(O)cc1)C(=O)N[C@@H](C)P(=O)(O)C[C@@H](CCc1ccccc1)C(=O)O`, in that order: “inactive”, 1.7 nM and 2.6 nM.
In the case of `CC(=O)N[C@@H](CO)C(=O)N[C@@H](C)P(=O)(O)C[C@@H](CCc1ccccc1)C(=O)O`, the inhibition entry in assay [1] was “inactive”. Besides, the Ki is 13.8 nM on Carboxypeptidase A2 and 60.6 nM at Carboxypeptidase A4.
Taken in the same sequence, the figures for `CC(=O)NCCOCCOCC(=O)N[C@@H](Cc1ccc(O)cc1)C(=O)N[C@@H](C)P(=O)(O)C[C@@H](CCc1ccccc1)C(=O)O` were “inactive”, 5.7 nM and 3.5 nM.
For `CC(=O)N[C@@H](CC(C)C)C(=O)N[C@@H](C)P(=O)(O)C[C@@H](CCc1ccccc1)C(=O)O`, in that order: “inactive”, 0.7 nM and 3.3 nM.
Taken in the same sequence, the figures for `CC(=O)N1CCC[C@H]1C(=O)N[C@@H](C)P(=O)(O)C[C@@H](CCc1ccccc1)C(=O)O` were “inactive”, 3.2 nM and 7.5 nM.
`CC(=O)N[C@@H](CC(C)C)C(=O)N[C@@H](Cc1ccccc1)P(=O)(O)C[C@@H](CCc1ccccc1)C(=O)O`: in assay [1], the inhibition result is “inactive”. In addition, the figures for the Ki on Carboxypeptidase A2 and on Carboxypeptidase A4 were 0.2 nM and 1.9 nM, respectively.
Take `CC(=O)N[C@@H](CCCCN)C(=O)N[C@@H](C)P(=O)(O)C[C@@H](CCc1ccccc1)C(=O)O`: in assay [1], the inhibition result was “inactive”. The Ki on Carboxypeptidase A2 came out at 2.4 nM; on Carboxypeptidase A4, 25.4 nM.
Consider `C[C@H](NC(=O)[C@H](Cc1ccc(O)cc1)NC(=O)COCCOCCN)P(=O)(O)C[C@@H](CCc1ccccc1)C(=O)O`, for which the inhibition entry in assay [1] is “inactive”. Also, the values for the Ki at Carboxypeptidase A2 and on Carboxypeptidase A4 were 7.8 nM and 5.4 nM, respectively.
Taken in the same sequence, the figures for `CC(=O)N[C@@H](CCC(=O)O)C(=O)N[C@@H](C)P(=O)(O)C[C@@H](CCc1ccccc1)C(=O)O` were “inactive”, 4.6 nM and 38.6 nM.

The term Ki denotes a dissociation constant, usually derived from enzyme kinetics or from competition with a known ligand. A low value points to a stronger hold on the target.
